{"source": "ChEMBL document CHEMBL5696442", "about": "“Discovery of type II inhibitors of TGFβ-activated kinase 1 (TAK1) and mitogen-activated protein kinase kinase kinase kinase 2 (MAP4K2)” (J Med Chem, 2015)", "key": {"[1]": {"molecular_target": "Dual specificity mitogen-activated protein kinase kinase 1 (Homo sapiens) (UniProt Q02750)", "sequence (Q02750 whole entry)": "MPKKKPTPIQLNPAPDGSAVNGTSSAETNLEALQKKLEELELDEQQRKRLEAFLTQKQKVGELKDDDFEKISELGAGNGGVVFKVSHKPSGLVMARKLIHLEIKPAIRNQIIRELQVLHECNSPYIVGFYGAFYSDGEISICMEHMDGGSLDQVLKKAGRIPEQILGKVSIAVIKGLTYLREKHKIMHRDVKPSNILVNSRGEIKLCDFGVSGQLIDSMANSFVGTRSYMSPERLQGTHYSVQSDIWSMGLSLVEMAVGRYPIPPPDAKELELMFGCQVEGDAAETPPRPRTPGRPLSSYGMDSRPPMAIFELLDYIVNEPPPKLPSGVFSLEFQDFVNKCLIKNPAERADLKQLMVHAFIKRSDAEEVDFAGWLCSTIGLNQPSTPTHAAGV", "assay": "Inhibition of MAP2K1 Lys2 labeling site harbouring IMHRDVKPSNILVNSR in human A-375 cells at 0.05 uM by KiNativ Profiling analysis relative to control", "format": "cell-based"}, "[2]": {"molecular_target": "T1, Ephrin type-B receptor 2 (Homo sapiens) (UniProt P29323)", "T1 sequence (whole entry)": "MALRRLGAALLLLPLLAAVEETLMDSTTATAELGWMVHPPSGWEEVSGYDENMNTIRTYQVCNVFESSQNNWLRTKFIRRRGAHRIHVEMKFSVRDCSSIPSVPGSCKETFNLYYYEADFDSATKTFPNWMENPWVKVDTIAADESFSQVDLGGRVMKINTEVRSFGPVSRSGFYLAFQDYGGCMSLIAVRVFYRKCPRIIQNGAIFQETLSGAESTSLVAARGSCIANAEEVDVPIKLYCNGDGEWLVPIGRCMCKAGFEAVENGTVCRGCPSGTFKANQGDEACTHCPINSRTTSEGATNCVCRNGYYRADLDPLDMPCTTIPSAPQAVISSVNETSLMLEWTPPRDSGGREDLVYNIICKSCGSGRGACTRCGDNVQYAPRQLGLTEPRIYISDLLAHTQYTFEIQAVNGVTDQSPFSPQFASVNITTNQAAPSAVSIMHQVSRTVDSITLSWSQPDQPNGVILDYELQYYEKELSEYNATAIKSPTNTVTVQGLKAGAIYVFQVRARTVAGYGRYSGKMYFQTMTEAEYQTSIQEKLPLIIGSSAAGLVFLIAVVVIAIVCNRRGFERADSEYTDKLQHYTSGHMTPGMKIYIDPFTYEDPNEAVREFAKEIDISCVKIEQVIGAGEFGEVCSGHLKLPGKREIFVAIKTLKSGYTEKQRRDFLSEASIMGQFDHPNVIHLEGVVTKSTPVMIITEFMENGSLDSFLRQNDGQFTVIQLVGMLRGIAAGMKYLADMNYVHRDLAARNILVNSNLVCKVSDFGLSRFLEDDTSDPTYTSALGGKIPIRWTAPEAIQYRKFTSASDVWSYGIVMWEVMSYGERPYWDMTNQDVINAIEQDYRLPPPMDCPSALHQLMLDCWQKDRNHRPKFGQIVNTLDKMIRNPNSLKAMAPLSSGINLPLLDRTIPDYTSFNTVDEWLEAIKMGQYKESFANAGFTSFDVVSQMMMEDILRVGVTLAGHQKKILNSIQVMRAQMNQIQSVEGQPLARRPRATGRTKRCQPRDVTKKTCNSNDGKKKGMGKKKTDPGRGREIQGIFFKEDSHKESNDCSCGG", "assay": "Inhibition of EphB2 ACT labeling site in human A-375 cells at 0.5 uM by KiNativ Profiling analysis relative to control", "format": "cell-based", "method_in_brief": "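Live A375 melanoma cells were treated with compound at 0.5 or 5 μM, then lysed. Lysates were labeled with a lysine-reactive ATP or ADP-biotin probe. The read-out was protection of each kinase probe-labeling site from labeling, relative to control.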"}, "[3]": {"molecular_target": "Tyrosine-protein kinase Lyn (Homo sapiens, UniProt P07948)", "sequence (P07948 2-512 limits assumed)": "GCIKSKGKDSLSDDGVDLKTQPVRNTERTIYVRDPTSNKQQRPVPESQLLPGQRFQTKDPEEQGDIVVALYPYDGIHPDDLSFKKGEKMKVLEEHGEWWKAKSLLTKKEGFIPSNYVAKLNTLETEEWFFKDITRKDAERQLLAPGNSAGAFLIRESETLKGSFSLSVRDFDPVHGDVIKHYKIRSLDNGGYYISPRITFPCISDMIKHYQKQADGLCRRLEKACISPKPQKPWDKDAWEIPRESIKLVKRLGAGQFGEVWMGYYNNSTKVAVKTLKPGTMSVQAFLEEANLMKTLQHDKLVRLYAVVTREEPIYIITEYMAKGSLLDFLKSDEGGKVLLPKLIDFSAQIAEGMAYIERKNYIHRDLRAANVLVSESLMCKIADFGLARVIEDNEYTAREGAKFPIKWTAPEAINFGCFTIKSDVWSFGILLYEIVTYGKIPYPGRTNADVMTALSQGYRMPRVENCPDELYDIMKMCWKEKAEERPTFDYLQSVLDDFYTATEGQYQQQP", "assay": "Inhibition of LYN Lys1 labeling site in human A-375 cells at 0.5 uM by KiNativ Profiling analysis relative to control", "format": "cell-based"}, "[4]": {"molecular_target": "T2, Serine/threonine-protein kinase 3 (Homo sapiens) (UniProt Q13188)", "T2 sequence (whole entry)": "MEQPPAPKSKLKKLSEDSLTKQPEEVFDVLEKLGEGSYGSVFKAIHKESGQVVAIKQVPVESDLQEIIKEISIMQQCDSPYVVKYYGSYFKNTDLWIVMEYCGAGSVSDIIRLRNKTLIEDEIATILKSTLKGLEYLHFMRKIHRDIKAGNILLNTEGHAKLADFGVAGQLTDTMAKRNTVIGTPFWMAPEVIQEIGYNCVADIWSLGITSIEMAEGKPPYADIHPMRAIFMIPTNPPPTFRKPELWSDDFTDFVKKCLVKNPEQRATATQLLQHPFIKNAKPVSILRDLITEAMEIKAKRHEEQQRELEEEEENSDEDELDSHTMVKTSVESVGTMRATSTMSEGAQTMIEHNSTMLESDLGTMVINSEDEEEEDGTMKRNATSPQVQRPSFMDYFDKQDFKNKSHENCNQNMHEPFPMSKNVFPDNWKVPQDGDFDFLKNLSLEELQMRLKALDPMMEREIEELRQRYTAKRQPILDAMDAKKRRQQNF", "assay": "Inhibition of MST2 Lys2 labeling site harbouring DIKAGNILLNTEGHAK in human A-375 cells at 0.05 uM by KiNativ Profiling analysis relative to control", "format": "cell-based"}, "[5]": {"molecular_target": "T3, Serine/threonine-protein kinase ULK3 (Homo sapiens) (UniProt Q6PHR2)", "T3 sequence (whole entry)": "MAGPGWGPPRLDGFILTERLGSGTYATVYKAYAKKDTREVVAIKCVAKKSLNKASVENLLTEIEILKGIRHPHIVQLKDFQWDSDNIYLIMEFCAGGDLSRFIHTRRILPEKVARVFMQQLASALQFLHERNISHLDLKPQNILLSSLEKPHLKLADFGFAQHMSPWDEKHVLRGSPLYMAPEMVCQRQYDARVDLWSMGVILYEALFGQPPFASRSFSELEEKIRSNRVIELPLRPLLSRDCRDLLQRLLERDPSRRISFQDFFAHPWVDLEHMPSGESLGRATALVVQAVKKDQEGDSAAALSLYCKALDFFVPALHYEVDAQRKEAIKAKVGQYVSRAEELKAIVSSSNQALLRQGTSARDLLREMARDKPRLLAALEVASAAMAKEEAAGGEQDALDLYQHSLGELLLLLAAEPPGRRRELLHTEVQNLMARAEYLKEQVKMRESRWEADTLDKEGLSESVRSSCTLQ", "assay": "Inhibition of ULK3 Lys2 labeling site in human A-375 cells at 0.5 uM by KiNativ Profiling analysis relative to control", "format": "cell-based"}, "[6]": {"molecular_target": "Mitogen-activated protein kinase kinase kinase 11 (Homo sapiens) (UniProt Q16584)", "sequence (Q16584 whole entry, looked up)": "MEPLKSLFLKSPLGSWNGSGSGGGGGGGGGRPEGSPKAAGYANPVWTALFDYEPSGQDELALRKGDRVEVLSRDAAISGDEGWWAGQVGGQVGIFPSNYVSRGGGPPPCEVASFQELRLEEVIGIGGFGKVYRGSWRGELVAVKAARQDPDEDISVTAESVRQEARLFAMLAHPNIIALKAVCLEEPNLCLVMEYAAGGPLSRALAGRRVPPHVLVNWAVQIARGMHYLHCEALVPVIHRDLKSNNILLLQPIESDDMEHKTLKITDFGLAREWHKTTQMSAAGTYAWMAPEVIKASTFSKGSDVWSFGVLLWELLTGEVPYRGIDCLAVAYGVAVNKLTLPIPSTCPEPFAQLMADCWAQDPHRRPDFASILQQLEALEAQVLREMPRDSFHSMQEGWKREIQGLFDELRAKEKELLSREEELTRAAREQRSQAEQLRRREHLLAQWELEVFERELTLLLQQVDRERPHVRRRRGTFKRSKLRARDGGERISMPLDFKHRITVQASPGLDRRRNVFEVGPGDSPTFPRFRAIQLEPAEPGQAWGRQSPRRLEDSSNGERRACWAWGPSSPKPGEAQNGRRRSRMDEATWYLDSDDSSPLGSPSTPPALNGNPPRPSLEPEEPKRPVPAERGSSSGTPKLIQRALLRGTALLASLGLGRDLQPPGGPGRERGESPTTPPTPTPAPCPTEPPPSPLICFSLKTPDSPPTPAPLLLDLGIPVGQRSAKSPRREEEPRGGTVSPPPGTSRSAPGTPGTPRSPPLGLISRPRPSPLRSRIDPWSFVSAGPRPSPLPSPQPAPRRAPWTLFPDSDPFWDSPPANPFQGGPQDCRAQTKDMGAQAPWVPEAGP", "assay": "Inhibition of MLK3 Lys2 labeling site in human A-375 cells at 5 uM by KiNativ Profiling analysis relative to control", "format": "cell-based"}, "[7]": {"molecular_target": "Serine/threonine-protein kinase 25 (Homo sapiens) (UniProt O00506)", "sequence (O00506 whole entry, looked up)": "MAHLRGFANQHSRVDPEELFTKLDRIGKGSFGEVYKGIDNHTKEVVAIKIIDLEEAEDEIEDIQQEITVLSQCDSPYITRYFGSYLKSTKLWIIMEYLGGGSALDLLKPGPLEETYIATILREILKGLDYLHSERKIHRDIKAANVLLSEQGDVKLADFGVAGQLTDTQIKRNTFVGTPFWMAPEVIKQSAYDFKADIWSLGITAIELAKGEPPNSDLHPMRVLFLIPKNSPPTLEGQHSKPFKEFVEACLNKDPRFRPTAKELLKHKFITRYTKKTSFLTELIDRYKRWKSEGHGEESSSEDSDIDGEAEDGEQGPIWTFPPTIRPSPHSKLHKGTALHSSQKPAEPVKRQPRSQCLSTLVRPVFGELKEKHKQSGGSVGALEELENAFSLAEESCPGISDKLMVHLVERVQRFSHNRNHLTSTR", "assay": "Inhibition of YSK1 Lys2 labeling site in human A-375 cells at 0.5 uM by KiNativ Profiling analysis relative to control", "format": "cell-based"}, "[8]": {"molecular_target": "MAP/microtubule affinity-regulating kinase 3 (Homo sapiens) (UniProt P27448)", "sequence (P27448 whole entry, looked up)": "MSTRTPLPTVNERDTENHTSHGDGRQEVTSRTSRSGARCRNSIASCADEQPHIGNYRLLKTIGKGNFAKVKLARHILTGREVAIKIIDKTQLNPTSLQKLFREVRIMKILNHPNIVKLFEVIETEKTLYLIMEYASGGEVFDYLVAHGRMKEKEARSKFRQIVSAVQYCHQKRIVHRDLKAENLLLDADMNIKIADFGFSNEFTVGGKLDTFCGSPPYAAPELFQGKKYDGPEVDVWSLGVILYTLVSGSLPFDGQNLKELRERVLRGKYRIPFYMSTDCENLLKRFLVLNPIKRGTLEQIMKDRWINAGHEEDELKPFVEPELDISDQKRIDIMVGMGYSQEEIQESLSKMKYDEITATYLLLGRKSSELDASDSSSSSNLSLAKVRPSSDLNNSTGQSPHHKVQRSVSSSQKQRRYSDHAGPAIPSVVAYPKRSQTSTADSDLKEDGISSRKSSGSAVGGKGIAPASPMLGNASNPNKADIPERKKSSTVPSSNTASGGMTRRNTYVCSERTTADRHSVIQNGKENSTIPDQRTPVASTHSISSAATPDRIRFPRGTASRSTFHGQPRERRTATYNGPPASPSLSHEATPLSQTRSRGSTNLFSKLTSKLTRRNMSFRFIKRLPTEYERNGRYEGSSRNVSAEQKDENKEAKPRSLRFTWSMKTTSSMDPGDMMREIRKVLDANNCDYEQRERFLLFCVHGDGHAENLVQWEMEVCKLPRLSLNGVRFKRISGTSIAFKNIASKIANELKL", "assay": "Inhibition of MARK3 Lys1 labeling site in human A-375 cells at 5 uM by KiNativ Profiling analysis relative to control", "format": "cell-based"}, "[9]": {"molecular_target": "Protein kinase C alpha type (Homo sapiens) (UniProt P17252)", "assay": "Inhibition of PKCa Lys2 labeling site in human A-375 cells at 5 uM by KiNativ Profiling analysis relative to control", "format": "cell-based"}, "MEF": {"system": "MEF", "assay": "Inhibition of TGF-beta induced p38 MAPK phosphorylation level in wild type mouse MEF cells incubated for 1 hr followed by TGF-beta stimulation by Western blot analysis", "format": "functional, cell-based", "settings": "dose <= 500.0 nM"}, "[10]": {"molecular_target": "Proto-oncogene tyrosine-protein kinase Src (Homo sapiens, UniProt P12931)", "sequence (P12931 2-536 limits assumed)": "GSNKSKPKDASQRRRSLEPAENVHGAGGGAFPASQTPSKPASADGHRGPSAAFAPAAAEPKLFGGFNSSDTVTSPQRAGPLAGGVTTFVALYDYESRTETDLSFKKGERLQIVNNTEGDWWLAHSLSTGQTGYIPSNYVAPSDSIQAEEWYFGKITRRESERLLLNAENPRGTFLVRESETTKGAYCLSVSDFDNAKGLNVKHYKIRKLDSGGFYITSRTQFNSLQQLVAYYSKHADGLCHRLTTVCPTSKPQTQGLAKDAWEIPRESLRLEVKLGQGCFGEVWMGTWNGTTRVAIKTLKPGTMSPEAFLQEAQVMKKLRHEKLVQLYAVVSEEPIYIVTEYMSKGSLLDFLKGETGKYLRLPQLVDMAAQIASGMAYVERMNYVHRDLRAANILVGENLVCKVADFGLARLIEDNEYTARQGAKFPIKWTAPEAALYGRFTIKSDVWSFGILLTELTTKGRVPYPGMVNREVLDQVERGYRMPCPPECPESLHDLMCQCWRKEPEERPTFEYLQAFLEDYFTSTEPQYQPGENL", "assay": "Inhibition of SRC Lys1 labeling site in human Huh-7 cell lysate at 1 uM by KiNativ Profiling analysis relative to control", "format": "subcellular"}}, "data": [{"compound": "CCN1CCN(Cc2ccc(NC(=O)c3ccc(C)c(/C=C/c4cnc5[nH]ccc5c4OC)c3)cc2C(F)(F)F)CC1", "values": [{"measurement": "inhibition", "setting": "[1]", "result": 32.5, "unit": "%"}, {"measurement": "inhibition", "setting": "[2]", "result": 55.5, "unit": "%"}, {"measurement": "inhibition", "setting": "[3]", "result": "> 95", "unit": "%"}, {"measurement": "inhibition", "setting": "[4]", "result": -7, "unit": "%"}, {"measurement": "inhibition", "setting": "[5]", "result": 8.5, "unit": "%"}, {"measurement": "inhibition", "setting": "[6]", "result": 81.1, "unit": "%"}, {"measurement": "inhibition", "setting": "[7]", "result": 9.8, "unit": "%"}, {"measurement": "inhibition", "setting": "[8]", "result": 13.3, "unit": "%"}, {"measurement": "inhibition", "setting": "[9]", "result": 50.2, "unit": "%"}]}, {"compound": "CCN1CCN(Cc2ccc(NC(=O)c3ccc(C)c(Oc4ccnc5[nH]ccc45)c3)cc2C(F)(F)F)CC1", "values": [{"measurement": "inhibition", "setting": "[1]", "result": 14.9, "unit": "%"}, {"measurement": "inhibition", "setting": "[2]", "result": -2.2, "unit": "%"}, {"measurement": "inhibition", "setting": "[3]", "result": 90.5, "unit": "%"}, {"measurement": "inhibition", "setting": "[4]", "result": 4.7, "unit": "%"}, {"measurement": "inhibition", "setting": "[5]", "result": -2.5, "unit": "%"}, {"measurement": "inhibition", "setting": "[6]", "result": 9.5, "unit": "%"}, {"measurement": "inhibition", "setting": "[7]", "result": 12.5, "unit": "%"}, {"measurement": "inhibition", "setting": "[8]", "result": 4.9, "unit": "%"}, {"measurement": "inhibition", "setting": "[9]", "result": 51, "unit": "%"}]}, {"compound": "CNc1cc(Oc2cc(C(=O)Nc3cc(-n4cnc(C)c4)cc(C(F)(F)F)c3)ccc2C)ncn1", "values": [{"measurement": "inhibition", "setting": "MEF", "result": "Dose-Dependent Effect"}, {"measurement": "inhibition", "setting": "[10]", "result": -2.8, "unit": "%"}]}, {"compound": "CNc1cc(Oc2cc(C(=O)Nc3cc(N4CCN(C)CC4)cc(C(F)(F)F)c3)ccc2C)ncn1", "values": [{"measurement": "inhibition", "setting": "MEF", "result": "Dose-Dependent Effect"}, {"measurement": "inhibition", "setting": "[10]", "result": 18.1, "unit": "%"}]}]}
